The test system of assay [1] is Mus musculus. Kind of assay: Anti-colitis activity in Swiss albino mouse model of DSS-induced acute colitis assessed as reduction in DSS-induced lymphoid hyperplasia in the sub-musoca in colon at 10 mg/kg, ip administrated for 7 days by H and E staining based light microscopic method. It counts as functional, organism-based. The method, boiled down:
(§1)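 DSS colitis (3% DSS, 7 days) in male Swiss albino mice with daily ip 10 mg/kg in 4% DMSO/2% tween/saline. Distal colon fixed in 10% formol saline 24 h, paraffin-embedded, 4 µm sections, H&E, light microscopy scored for epithelial ulceration/desquamation, mucosal and submucosal infiltration, submucosal oedema, haemorrhage, lymphoid hyperplasia.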

Assay [2] concerns the target T1, Cannabinoid receptor 2 (Homo sapiens, UniProt P34972). Put plainly: Agonist activity at recombinant human CB2R expressed in CHOK1 cells assessed as inhibition of NKH477-stimulated intracellular cAMP levels after 30 mins by chemiluminescent detection based cAMP Hunter assay. The class given is functional, cell-based. The procedure, abridged: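 CHO-K1 cells overexpressing human CB2R, plated 30,000 cells/well, overnight 37 °C, 5% CO2. Compound dose-responses incubated 30 min at 37 °C with NKH-477 (25 µM) to stimulate adenylate cyclase. Enzyme fragment complementation chemiluminescence read. Normalised to NKH-477 alone as 100%; mean ± SEM of three independent experiments in triplicate.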
For orientation: Cyclic AMP is a second messenger, typically raised through Gs and lowered through Gi signalling.

For assay [3], the system named is Mus musculus. Kind of assay: Anti-colitis activity in Swiss albino mouse model of DSS-induced acute colitis assessed as reduction in DSS-induced oedema in colon at 10 mg/kg, ip administrated for 7 days by H and E staining based light microscopic method. It counts as functional, organism-based. The procedure, abridged:
as §1

The target in assay [4] is T2, Cannabinoid receptor 1 (Homo sapiens, UniProt P21554). Put plainly: Displacement of [3H]CP55940 from recombinant human CB1R expressed in HEK293 cell membranes at 10 uM incubated for 90 mins relative to control.
T2 sequence (P21554 whole entry): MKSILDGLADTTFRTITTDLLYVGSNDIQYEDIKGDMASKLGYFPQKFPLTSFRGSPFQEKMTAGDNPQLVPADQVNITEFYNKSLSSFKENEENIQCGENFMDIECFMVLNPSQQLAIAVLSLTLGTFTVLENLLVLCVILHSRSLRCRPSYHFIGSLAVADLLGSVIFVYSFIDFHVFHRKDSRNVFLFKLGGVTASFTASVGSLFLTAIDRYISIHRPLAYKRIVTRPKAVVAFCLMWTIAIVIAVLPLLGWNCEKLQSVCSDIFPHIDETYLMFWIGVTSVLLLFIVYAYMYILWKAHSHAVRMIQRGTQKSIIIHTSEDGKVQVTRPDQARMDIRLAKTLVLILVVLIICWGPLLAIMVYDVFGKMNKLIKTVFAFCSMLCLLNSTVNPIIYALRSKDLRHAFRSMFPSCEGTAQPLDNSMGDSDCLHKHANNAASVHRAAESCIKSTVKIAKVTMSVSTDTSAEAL
Assay [5] has as its target T1, Cannabinoid receptor 2. Put plainly: Agonist activity at N-terminal Flag epitope tagged CB2 (unknown origin) expressed in HTLA cells assessed as increase of beta-arrestin recruitment by Tango assay. The class given is cell-based. The method, boiled down: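 β-arrestin Tango assay: HTLA cells transfected overnight with GPCR tango constructs, plated at 15,000 cells/well in DMEM with 1% dFBS, recovered ≥6 h. Drugs in Tango buffer (20 mM HEPES, 1x HBSS, pH 7.40) added overnight, full concentration-response (maximum 30 µM). BrightGlo reagent, 20 min room temperature in dark, luminescence read.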
In general terms: Arrestin recruitment assays detect the binding of arrestin to an activated receptor.

The test system of assay [6] is Mus musculus. Put plainly: Anti-colitis activity in Swiss albino mouse model of DSS-induced acute colitis assessed as reduction in DSS-induced inflammatory cells infiltration in the submucosa in colon at 10 mg/kg, ip administrated for 7 days by H and E staining based light microscopic method. It counts as functional, organism-based. The procedure, abridged: as §1

Assay [7] has as its system Mus musculus. Put plainly: Anti-colitis activity in Swiss albino mouse model of DSS-induced acute colitis assessed as disease activity index at 10 mg/kg, ip administrated for 7 days (reference value: 7.143 +/- 1.29). It counts as functional.
The target of assay [8] is T2, Cannabinoid receptor 1. Put plainly: Agonist activity at N-terminal Flag epitope tagged CB1 (unknown origin) expressed in HTLA cells assessed as increase of beta-arrestin recruitment by Tango assay. The class given is cell-based. The procedure, abridged:
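HTLA cells transfected overnight with GPCR Tango constructs, plated at 15,000 cells/well in DMEM with 1% dFBS and allowed to recover at least 6 h. Compounds in Tango buffer (20 mM HEPES, 1x HBSS, pH 7.40) added overnight, full concentration-response up to 30 µM against CP-55,940 as reference agonist. BrightGlo reagent added for 20 min at room temperature in the dark, then luminescence read.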

The test system of assay [9] is Mus musculus. Kind of assay: Anti-colitis activity in Swiss albino mouse model of DSS-induced acute colitis assessed as reduction in DSS-induced desquamation in lining of mucosal epithelium in colon tissue at 10 mg/kg, ip administrated for 7 days by H and E staining based light microscopic method. It counts as functional, organism-based. The procedure, abridged: as §1

For assay [10], the target named is T2, Cannabinoid receptor 1. Kind of assay: Antagonist activity at N-terminal Flag epitope tagged CB1 (unknown origin) expressed in HTLA cells assessed as decrease in CP55940-induced beta-arrestin recruitment pretreated with non-selective cannabinoid receptor agonist CP55940 for 30 mins and measured after 20 mins by Tango assay. It counts as cell-based.
Assay [11] deals with Mus musculus. Kind of assay: Anti-colitis activity in Swiss albino mouse model of DSS-induced acute colitis assessed as reduction in DSS-induced haemorrhage in colon at 10 mg/kg, ip administrated for 7 days by H and E staining based light microscopic method. The class given is functional, organism-based. The procedure, abridged:
as §1

For assay [12], the system named is Mus musculus. Put plainly: Anti-inflammatory activity in Swiss albino mouse model of DSS-induced acute colitis as IL1beta level in colon tissue at 10 mg/kg, ip administrated for 7 days by ELISA (reference value: 140.9 +/- 8.551 pg/mg). The class given is functional. (In general: An ELISA detects its analyte on a solid surface through an enzyme-linked reagent.)

The species named for another assay is Homo sapiens. Put plainly: Selectivity index, ratio of Ki for recombinant human CB1R expressed in HEK293 cell membranes to Ki for recombinant human CB2R expressed in HEK293 cell membranes. The class given is cell-based.
Assay [13] concerns Mus musculus. Kind of assay: Anti-colitis activity in Swiss albino mouse model of DSS-induced acute colitis assessed as reduction in DSS-induced ulceration in distal part of colon at 10 mg/kg, ip administrated for 7 days by H and E staining based light microscopic method. The class given is functional, organism-based. The method, boiled down: as §1
The test system of assay [14] is Mus musculus. Put plainly: Anti-inflammatory activity in Swiss albino mouse model of DSS-induced acute colitis as TNFalpha level in colon tissue at 10 mg/kg, ip administrated for 7 days by ELISA (reference value: 102.4 +/- 5.043 pg/mg). The class given is functional.
In assay [15] the test system is Mus musculus. Kind of assay: Anti-colitis activity in Swiss albino mouse model of DSS-induced acute colitis assessed as colon length at 10 mg/kg, ip administrated for 7 days (reference value: 7.314 +/- 0.1143 cm). The class given is functional.
Assay [16] deals with T1, Cannabinoid receptor 2. Put plainly: Antagonist activity at N-terminal Flag epitope tagged CB2 (unknown origin) expressed in HTLA cells assessed as decrease in CP55940-induced beta-arrestin recruitment pretreated with non-selective cannabinoid receptor agonist CP55940 for 30 mins and measured after 20 mins by Tango assay. The class given is cell-based.
Assay [17] deals with T1, Cannabinoid receptor 2. Kind of assay: Displacement of [3H]CP55940 from recombinant human CB2R expressed in HEK293 cell membranes at 10 uM incubated for 90 mins relative to control.

Activity calls are given as the source filed them. No cut-off for these calls is given here. A value given as a limit tells only on which side of the number the result lay.

Nine molecules from ChEMBL document CHEMBL4364306, “Structure-activity relationships of thiazole and benzothiazole derivatives as selective cannabinoid CB2 agonists with in vivo anti-inflammatory properties” (Eur J Med Chem, 2019) can be followed below.

T1 sequence (P34972 whole entry, the tested form may be a part): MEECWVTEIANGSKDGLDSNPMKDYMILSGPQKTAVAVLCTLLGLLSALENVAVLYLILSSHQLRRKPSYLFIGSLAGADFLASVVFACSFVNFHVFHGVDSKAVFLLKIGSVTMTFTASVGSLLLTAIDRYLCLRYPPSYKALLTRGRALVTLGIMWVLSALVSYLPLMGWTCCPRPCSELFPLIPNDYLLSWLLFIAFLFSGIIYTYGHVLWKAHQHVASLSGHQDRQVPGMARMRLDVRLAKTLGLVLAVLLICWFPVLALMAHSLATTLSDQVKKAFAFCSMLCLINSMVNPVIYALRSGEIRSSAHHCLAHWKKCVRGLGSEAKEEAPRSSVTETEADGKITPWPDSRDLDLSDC

`CCCCCn1/c(=N/C(=O)c2cccc(C(F)(F)F)c2)sc2ccccc21`: the result in the assay with Mus musculus [1], with Mus musculus [3], at Cannabinoid receptor 1 [4], with Mus musculus [9], in the assay on Mus musculus [11] and with Mus musculus [13] was Active. Besides, at Cannabinoid receptor 2 [17], the outcome was Active. For the same molecule, the EC50 was 0.306 µM on Cannabinoid receptor 2 [2]; 0.129 µM on Cannabinoid receptor 2 [5]; over 30 µM on Cannabinoid receptor 1 [8]; over 30 µM on Cannabinoid receptor 1 [10]; over 30 µM on Cannabinoid receptor 2 [16]. Moreover, in the assay with Mus musculus [6], the outcome was inactive. In addition, the Activity_index in the assay on Mus musculus [7] was found to be 3.286. Besides, the Activity in the assay with Mus musculus [12] was determined as 102.4 pg/mg; in the assay on Mus musculus [14] it was 58.71 pg/mg; in the assay on Mus musculus [15], 6.729 cm. The Ratio Ki in the assay filed under Homo sapiens was determined as 429.

For the molecule `Cc1nc(-c2ccccc2)sc1C(=O)NC12CC3CC(CC(C3)C1)C2`, the result on Cannabinoid receptor 1 [4] and at Cannabinoid receptor 2 [17] was Active. Moreover, the EC50 on Cannabinoid receptor 2 [5], on Cannabinoid receptor 1 [8], on Cannabinoid receptor 1 [10] and at Cannabinoid receptor 2 [16] was over 30 µM each time. The Ratio Ki in the assay filed under Homo sapiens was over 22.

With `Cc1nc(C)c(C(=O)NC23CC4CC(CC(C4)C2)C3)s1`, the result at Cannabinoid receptor 1 [4] and on Cannabinoid receptor 2 [17] was Active. In addition, the EC50 at Cannabinoid receptor 2 [5], on Cannabinoid receptor 1 [8], at Cannabinoid receptor 1 [10] and at Cannabinoid receptor 2 [16] was over 30 µM in each case. Further, the Ratio Ki in the assay listed under Homo sapiens was over 6.

Turning to `CCCCCn1/c(=N\C(=O)C23CC4CC(CC(C4)C2)C3)sc2ccccc21`, the EC50 was 0.057 µM at Cannabinoid receptor 2 [2]; 0.0263 µM on Cannabinoid receptor 2 [5]; 1.62 µM on Cannabinoid receptor 1 [8]; over 30 µM on Cannabinoid receptor 1 [10]; over 30 µM on Cannabinoid receptor 2 [16]. The outcome on Cannabinoid receptor 1 [4] and on Cannabinoid receptor 2 [17] was Active. The Ratio Ki in the assay filed under Homo sapiens stood at 120.

Consider `Cc1nc(-c2ccccc2)sc1C(=O)N1CCOCC1`, for which the outcome at Cannabinoid receptor 1 [4] and on Cannabinoid receptor 2 [17] was Active. Further, the EC50 at Cannabinoid receptor 2 [5], at Cannabinoid receptor 1 [8], on Cannabinoid receptor 1 [10] and on Cannabinoid receptor 2 [16] was over 30 µM each time. Also, the Ratio Ki in the assay filed under Homo sapiens is over 3.

Take `Cc1nc(C(C)(C)C)sc1C(=O)NC12CC3CC(CC(C3)C1)C2`: the outcome on Cannabinoid receptor 1 [4] and on Cannabinoid receptor 2 [17] was Active. The EC50 is 3.98 µM at Cannabinoid receptor 2 [5], over 30 µM on Cannabinoid receptor 1 [8], over 30 µM on Cannabinoid receptor 1 [10] and over 30 µM at Cannabinoid receptor 2 [16]. Further, the Ratio Ki in the assay filed under Homo sapiens is over 25.

`CCCCCn1/c(=N/C(=O)c2cccc3ccccc23)sc2ccccc21`: the EC50 on Cannabinoid receptor 2 [2] is 0.068 µM; at Cannabinoid receptor 2 [5], 0.0129 µM; at Cannabinoid receptor 1 [8], 0.126 µM; at Cannabinoid receptor 1 [10], over 30 µM; on Cannabinoid receptor 2 [16] it was over 30 µM. Also, the result at Cannabinoid receptor 1 [4] and at Cannabinoid receptor 2 [17] was Active. Besides, the Ratio Ki in the assay filed under Homo sapiens came out at 22.2.

With `O=C(NC1CCCc2ccccc21)c1nc2ccccc2s1` (stereo unspecified), the outcome on Cannabinoid receptor 1 [4] and at Cannabinoid receptor 2 [17] was Active. For the same molecule, the EC50 on Cannabinoid receptor 2 [5], at Cannabinoid receptor 1 [8], at Cannabinoid receptor 1 [10] and at Cannabinoid receptor 2 [16] was over 30 µM each time. Further, the Ratio Ki in the assay listed under Homo sapiens was 3.

Regarding `Cc1nc(-c2ccccc2)sc1C(=O)NC1CCCc2ccccc21` (stereo unspecified), the outcome on Cannabinoid receptor 1 [4] and on Cannabinoid receptor 2 [17] was Active. Besides, the EC50 on Cannabinoid receptor 2 [5], at Cannabinoid receptor 1 [8], at Cannabinoid receptor 1 [10] and on Cannabinoid receptor 2 [16] was over 30 µM each time. Further, in the assay filed under Homo sapiens, the Ratio Ki is over 4.

Usually EC50 stands for the concentration needed to bring the measured effect to its halfway point.
